Results from ChEMBL document CHEMBL1938381, “Design, synthesis, and structure-activity relationship studies of conformationally restricted mutilin 14-carbamates” (2012).
Converted amounts (≈) assume the structure as drawn.

Legend:
Assay type in all cases: functional
[1] = tested on: Staphylococcus aureus; experiment: Ratio of Linezolid MIC to compound MIC for methicillin-susceptible Staphylococcus aureus
[2] = tested on: Staphylococcus epidermidis; experiment: Antibacterial activity against methicillin-susceptible Staphylococcus epidermidis by agar microdilution method
Outline: (§1)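 MIC by agar microdilution following NCCLS standard M7-A6 (2003), tested against clinical isolates: MRSA n = 6, MRSE n = 5, MSSA n = 5, MSSE n = 5; values given as a single MIC or a range across isolates.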

[3] = tested on: Staphylococcus epidermidis; experiment: Antibacterial activity against methicillin-resistant Staphylococcus epidermidis by agar microdilution method; outline: as §1
[4] = tested on: Streptococcus pneumoniae; experiment: Antibacterial activity against Streptococcus pneumoniae by agar microdilution method
Outline: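 MIC read by agar microdilution following NCCLS standard M7-A6 (2003), against a panel of 3 Streptococcus pneumoniae clinical isolates. Values in µg/mL, given as a range where the isolates differed.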

[5] = tested on: Streptococcus pneumoniae; experiment: Ratio of Linezolid MIC to compound MIC for Streptococcus pneumoniae
[6] = tested on: Staphylococcus aureus; experiment: Antibacterial activity against methicillin-susceptible Staphylococcus aureus by agar microdilution method; outline: as §1
[7] = tested on: Staphylococcus aureus; experiment: Antibacterial activity against methicillin-resistant Staphylococcus aureus by agar microdilution method; outline: as §1
[8] = tested on: Staphylococcus epidermidis; experiment: Ratio of Linezolid MIC to compound MIC for methicillin-susceptible Staphylococcus epidermidis

Compound | Ratio [1] | MIC [2] | MIC [3] | MIC [4] | Ratio [5] | MIC [6] | MIC [7] | Ratio [8]
C=C[C@]1(C)C[C@@H](OC(=O)N2Cc3ccccc3C2=O)[C@]2(C)[C@H](C)CC[C@]3(CCC(=O)[C@H]32)[C@@H](C)[C@@H]1O | 4 | 0.125 µg/mL (≈ 0.261 µM) | 0.125 µg/mL (≈ 0.261 µM) | 0.125 µg/mL (≈ 0.261 µM) | 4 | 0.125 µg/mL (≈ 0.261 µM) | 0.125 µg/mL (≈ 0.261 µM) | 4
C=C[C@]1(C)C[C@@H](OC(=O)N2Cc3c(OC)cccc3C2=O)[C@]2(C)[C@H](C)CC[C@]3(CCC(=O)[C@H]32)[C@@H](C)[C@@H]1O |  | 2 µg/mL (≈ 3.92 µM) | 2 µg/mL (≈ 3.92 µM) | 4 µg/mL (≈ 7.85 µM) |  | 2 µg/mL (≈ 3.92 µM) | 2 µg/mL (≈ 3.92 µM) | 
C=C[C@]1(C)C[C@@H](OC(=O)N2Cc3c(cccc3[N+](=O)[O-])C2=O)[C@]2(C)[C@H](C)CC[C@]3(CCC(=O)[C@H]32)[C@@H](C)[C@@H]1O |  | 0.5 µg/mL (≈ 0.953 µM) | 0.5 µg/mL (≈ 0.953 µM) | 0.5 µg/mL (≈ 0.953 µM) |  | 0.5 µg/mL (≈ 0.953 µM) | 0.5 µg/mL (≈ 0.953 µM) | 
C=C[C@]1(C)C[C@@H](OC(=O)N2Cc3ccc([N+](=O)[O-])cc3C2=O)[C@]2(C)[C@H](C)CC[C@]3(CCC(=O)[C@H]32)[C@@H](C)[C@@H]1O |  | 0.5 µg/mL (≈ 0.953 µM) | 0.5 µg/mL (≈ 0.953 µM) | 0.5 µg/mL (≈ 0.953 µM) |  | 0.5 µg/mL (≈ 0.953 µM) | 0.5 µg/mL (≈ 0.953 µM) | 
C=C[C@]1(C)C[C@@H](OC(=O)N2Cc3cc(N4CCOCC4)ccc3C2=O)[C@]2(C)[C@H](C)CC[C@]3(CCC(=O)[C@H]32)[C@@H](C)[C@@H]1O |  | 0.5 µg/mL (≈ 0.885 µM) | 0.5 µg/mL (≈ 0.885 µM) | 0.5 µg/mL (≈ 0.885 µM) |  | 0.5 µg/mL (≈ 0.885 µM) | 0.5 µg/mL (≈ 0.885 µM) | 
C=C[C@]1(C)C[C@@H](OC(=O)N2Cc3cc(N4CCCCC4)ccc3C2=O)[C@]2(C)[C@H](C)CC[C@]3(CCC(=O)[C@H]32)[C@@H](C)[C@@H]1O |  | 2 µg/mL (≈ 3.55 µM) | 2 µg/mL (≈ 3.55 µM) | 4 µg/mL (≈ 7.11 µM) |  | 2 µg/mL (≈ 3.55 µM) | 2 µg/mL (≈ 3.55 µM) | 
C=C[C@]1(C)C[C@@H](OC(=O)N2Cc3cc(NCc4ccccc4)ccc3C2=O)[C@]2(C)[C@H](C)CC[C@]3(CCC(=O)[C@H]32)[C@@H](C)[C@@H]1O |  | 2 µg/mL (≈ 3.42 µM) | 2 µg/mL (≈ 3.42 µM) | 2 µg/mL (≈ 3.42 µM) |  | 2 µg/mL (≈ 3.42 µM) | 2 µg/mL (≈ 3.42 µM) | 
C=C[C@]1(C)C[C@@H](OC(=O)N2Cc3cc(NC(=O)C(F)(F)F)ccc3C2=O)[C@]2(C)[C@H](C)CC[C@]3(CCC(=O)[C@H]32)[C@@H](C)[C@@H]1O |  | 2 µg/mL (≈ 3.39 µM) | 2 µg/mL (≈ 3.39 µM) | 4 µg/mL (≈ 6.77 µM) |  | 2 µg/mL (≈ 3.39 µM) | 2 µg/mL (≈ 3.39 µM) | 
C=C[C@]1(C)C[C@@H](OC(=O)N2Cc3c(N)cccc3C2=O)[C@]2(C)[C@H](C)CC[C@]3(CCC(=O)[C@H]32)[C@@H](C)[C@@H]1O |  | 0.0625 µg/mL (≈ 0.126 µM) | 0.0625 µg/mL (≈ 0.126 µM) | 0.0625 µg/mL (≈ 0.126 µM) |  | 0.0625 µg/mL (≈ 0.126 µM) | 0.0625 µg/mL (≈ 0.126 µM) | 
C=C[C@]1(C)C[C@@H](OC(=O)N2Cc3ccc(N)cc3C2=O)[C@]2(C)[C@H](C)CC[C@]3(CCC(=O)[C@H]32)[C@@H](C)[C@@H]1O |  | 0.0625 µg/mL (≈ 0.126 µM) | 0.0625 µg/mL (≈ 0.126 µM) | 0.0625 µg/mL (≈ 0.126 µM) |  | 0.0625 µg/mL (≈ 0.126 µM) | 0.0625 µg/mL (≈ 0.126 µM) | 
C=C[C@]1(C)C[C@@H](OC(=O)N2Cc3ccc(NC(=O)CN4CCOCC4)cc3C2=O)[C@]2(C)[C@H](C)CC[C@]3(CCC(=O)[C@H]32)[C@@H](C)[C@@H]1O |  | 0.5 µg/mL (≈ 0.804 µM) | 1 µg/mL (≈ 1.61 µM) | 1 µg/mL (≈ 1.61 µM) |  | 0.5 µg/mL (≈ 0.804 µM) | 0.5 µg/mL (≈ 0.804 µM) | 
C=C[C@]1(C)C[C@@H](OC(=O)N2Cc3ccc(NC(=O)CN4CCN(C)CC4)cc3C2=O)[C@]2(C)[C@H](C)CC[C@]3(CCC(=O)[C@H]32)[C@@H](C)[C@@H]1O |  | 0.5 µg/mL (≈ 0.788 µM) | 0.5 µg/mL (≈ 0.788 µM) | 0.5 µg/mL (≈ 0.788 µM) |  | 0.5 µg/mL (≈ 0.788 µM) | 0.5 µg/mL (≈ 0.788 µM) | 
C=C[C@]1(C)C[C@@H](OC(=O)N2Cc3ccc(NC(=O)CN4CCN(CCO)CC4)cc3C2=O)[C@]2(C)[C@H](C)CC[C@]3(CCC(=O)[C@H]32)[C@@H](C)[C@@H]1O |  | 0.25 µg/mL (≈ 0.376 µM) | 0.25 µg/mL (≈ 0.376 µM) | 0.5 µg/mL (≈ 0.752 µM) |  | 0.5 µg/mL (≈ 0.752 µM) | 0.5 µg/mL (≈ 0.752 µM) | 
C=C[C@]1(C)C[C@@H](OC(=O)N2Cc3ccc(NC(=O)CCN4CCOCC4)cc3C2=O)[C@]2(C)[C@H](C)CC[C@]3(CCC(=O)[C@H]32)[C@@H](C)[C@@H]1O |  | 0.25 µg/mL (≈ 0.393 µM) | 0.25 µg/mL (≈ 0.393 µM) | 0.5 µg/mL (≈ 0.786 µM) |  | 0.5 µg/mL (≈ 0.786 µM) | 0.5 µg/mL (≈ 0.786 µM) | 
C=C[C@]1(C)C[C@@H](OC(=O)N2Cc3ccc(NC(=O)CCN4CCN(C)CC4)cc3C2=O)[C@]2(C)[C@H](C)CC[C@]3(CCC(=O)[C@H]32)[C@@H](C)[C@@H]1O |  | 0.5 µg/mL (≈ 0.771 µM) | 0.5 µg/mL (≈ 0.771 µM) | 0.5 µg/mL (≈ 0.771 µM) |  | 0.5 µg/mL (≈ 0.771 µM) | 0.5 µg/mL (≈ 0.771 µM) | 
C=C[C@]1(C)C[C@@H](OC(=O)N2Cc3ccc(NC(=O)CCN4CCN(CCO)CC4)cc3C2=O)[C@]2(C)[C@H](C)CC[C@]3(CCC(=O)[C@H]32)[C@@H](C)[C@@H]1O |  | 2 µg/mL (≈ 2.95 µM) | 2 µg/mL (≈ 2.95 µM) | 4 µg/mL (≈ 5.89 µM) |  | 2 µg/mL (≈ 2.95 µM) | 2 µg/mL (≈ 2.95 µM) | 
